Laboratory results reported in ChEMBL document CHEMBL3576819, “Design, synthesis, biological evaluation and molecular docking studies of phenylpropanoid derivatives as potent anti-hepatitis B virus agents” (Eur J Med Chem, 2015).

Key:
[1] = Cytotoxicity against human HepG2.2.15 cells assessed as cell death after 9 days by MTT assay; assay type: cell-based, HepG2 2.2.15
Method in brief: (§1)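 HepG2.2.15 cells (MEM, 10% FBS, 380 µg/ml G418, 37 °C, 5% CO2) seeded at 1×10^5 cells/ml, cultured 24 h, then exposed to various drug concentrations; drug-containing medium renewed every 3 d. OD read at 450 nm after 9 days; percent cell death calculated; CC50 = concentration killing 50% of cells. Means of at least two experiments.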

Hepatitis B virus [2] = test: Antiviral activity against Hepatitis B virus infected in human HepG2.2.15 cells assessed as inhibition of HBsAg secretion by ELISA; assay type: functional, organism-based; conditions: HepG2 2.2.15
Method in brief: (§2)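 HepG2.2.15 cells (MEM, 10% FBS, 380 µg/ml G418) seeded at 1×10^5 cells/ml, held 24 h at 37 °C, then treated with various drug concentrations; medium with drug renewed every 3 d for up to 9 d. Culture medium sampled on days 3, 6 and 9, stored at -20 °C, and assayed for secreted antigen. Lamivudine as positive control; IC50 = 50% inhibition of secretion; means of at least two experiments.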

[3] = Selectivity index, ratio of CC50 for human HepG2.2.15 cells to IC50 for Hepatitis B virus infected in human HepG2.2.15 cells assessed as inhibition of HBsAg secretion; assay type: functional
Method in brief: (§3)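 Selectivity index computed as CC50/IC50, with CC50 from cell death of HepG2.2.15 cells after 9 days of treatment (OD 450 nm) and IC50 from 50% inhibition of HBeAg or HBsAg secretion in the same cells; medium with drug renewed every 3 d.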

Hepatitis B virus [4] = test: Antiviral activity against Hepatitis B virus infected in human HepG2.2.15 cells assessed as inhibition of HBeAg secretion by ELISA; assay type: functional, organism-based; conditions: HepG2 2.2.15; method in brief: as §2
[5] = Selectivity index, ratio of CC50 for human HepG2.2.15 cells to IC50 for Hepatitis B virus infected in human HepG2.2.15 cells assessed as inhibition of HBeAg secretion; assay type: functional; method in brief: as §3
Hepatitis B virus [6] = test: Antiviral activity against Hepatitis B virus infected in human HepG2.2.15 cells assessed as inhibition of HBsAg secretion at 300 uM after 3 days by ELISA; assay type: functional; conditions: HepG2 2.2.15, 72 h; method in brief: as §2
Hepatitis B virus [7] = test: Antiviral activity against Hepatitis B virus infected in human HepG2.2.15 cells assessed as inhibition of HBsAg secretion at 150 uM after 3 days by ELISA; assay type: functional; conditions: HepG2 2.2.15, 72 h; method in brief: as §2
Hepatitis B virus [8] = test: Antiviral activity against Hepatitis B virus infected in human HepG2.2.15 cells assessed as inhibition of HBsAg secretion at 75 uM after 3 days by ELISA; assay type: functional; conditions: HepG2 2.2.15, 72 h; method in brief: as §2
Hepatitis B virus [9] = test: Antiviral activity against Hepatitis B virus infected in human HepG2.2.15 cells assessed as inhibition of HBsAg secretion at 37.5 uM after 3 days by ELISA; assay type: functional; conditions: HepG2 2.2.15, 72 h; method in brief: as §2
Hepatitis B virus [10] = test: Antiviral activity against Hepatitis B virus infected in human HepG2.2.15 cells assessed as inhibition of HBsAg secretion at 300 uM after 6 days by ELISA; assay type: functional; conditions: HepG2 2.2.15, 144 h; method in brief: as §2
Hepatitis B virus [11] = test: Antiviral activity against Hepatitis B virus infected in human HepG2.2.15 cells assessed as inhibition of HBsAg secretion at 150 uM after 6 days by ELISA; assay type: functional; conditions: HepG2 2.2.15, 144 h; method in brief: as §2
Hepatitis B virus [12] = test: Antiviral activity against Hepatitis B virus infected in human HepG2.2.15 cells assessed as inhibition of HBsAg secretion at 75 uM after 6 days by ELISA; assay type: functional; conditions: HepG2 2.2.15, 144 h; method in brief: as §2
Hepatitis B virus [13] = test: Antiviral activity against Hepatitis B virus infected in human HepG2.2.15 cells assessed as inhibition of HBsAg secretion at 37.5 uM after 6 days by ELISA; assay type: functional; conditions: HepG2 2.2.15, 144 h; method in brief: as §2
Hepatitis B virus [14] = test: Antiviral activity against Hepatitis B virus infected in human HepG2.2.15 cells assessed as inhibition of HBsAg secretion at 300 uM after 9 days by ELISA; assay type: functional; conditions: HepG2 2.2.15, 216 h; method in brief: as §2
Hepatitis B virus [15] = test: Antiviral activity against Hepatitis B virus infected in human HepG2.2.15 cells assessed as inhibition of HBsAg secretion at 150 uM after 9 days by ELISA; assay type: functional; conditions: HepG2 2.2.15, 216 h; method in brief: as §2
Hepatitis B virus [16] = test: Antiviral activity against Hepatitis B virus infected in human HepG2.2.15 cells assessed as inhibition of HBsAg secretion at 75 uM after 9 days by ELISA; assay type: functional; conditions: HepG2 2.2.15, 216 h; method in brief: as §2
Hepatitis B virus [17] = test: Antiviral activity against Hepatitis B virus infected in human HepG2.2.15 cells assessed as inhibition of HBsAg secretion at 37.5 uM after 9 days by ELISA; assay type: functional; conditions: HepG2 2.2.15, 216 h; method in brief: as §2
Hepatitis B virus [18] = test: Antiviral activity against Hepatitis B virus infected in human HepG2.2.15 cells assessed as cell survival at 300 uM after 9 days (reference value: 100%); assay type: functional; conditions: HepG2 2.2.15, 216 h; method in brief: as §1
Hepatitis B virus [19] = test: Antiviral activity against Hepatitis B virus infected in human HepG2.2.15 cells assessed as cell survival at 150 uM after 9 days (reference value: 100%); assay type: functional; conditions: HepG2 2.2.15, 216 h; method in brief: as §1
Hepatitis B virus [20] = test: Antiviral activity against Hepatitis B virus infected in human HepG2.2.15 cells assessed as cell survival at 75 uM after 9 days (reference value: 100%); assay type: functional; conditions: HepG2 2.2.15, 216 h; method in brief: as §1
Hepatitis B virus [21] = test: Antiviral activity against Hepatitis B virus infected in human HepG2.2.15 cells assessed as cell survival at 37.5 uM after 9 days (reference value: 100%); assay type: functional; conditions: HepG2 2.2.15, 216 h; method in brief: as §1
Hepatitis B virus [22] = test: Antiviral activity against Hepatitis B virus infected in human HepG2.2.15 cells assessed as inhibition of HBeAg secretion at 300 uM after 3 days by ELISA; assay type: functional; conditions: HepG2 2.2.15, 72 h; method in brief: as §2
Hepatitis B virus [23] = test: Antiviral activity against Hepatitis B virus infected in human HepG2.2.15 cells assessed as inhibition of HBeAg secretion at 150 uM after 3 days by ELISA; assay type: functional; conditions: HepG2 2.2.15, 72 h; method in brief: as §2
Hepatitis B virus [24] = test: Antiviral activity against Hepatitis B virus infected in human HepG2.2.15 cells assessed as inhibition of HBeAg secretion at 75 uM after 3 days by ELISA; assay type: functional; conditions: HepG2 2.2.15, 72 h; method in brief: as §2
Hepatitis B virus [25] = test: Antiviral activity against Hepatitis B virus infected in human HepG2.2.15 cells assessed as inhibition of HBeAg secretion at 300 uM after 6 days by ELISA; assay type: functional; conditions: HepG2 2.2.15, 144 h; method in brief: as §2
Hepatitis B virus [26] = test: Antiviral activity against Hepatitis B virus infected in human HepG2.2.15 cells assessed as inhibition of HBeAg secretion at 150 uM after 6 days by ELISA; assay type: functional; conditions: HepG2 2.2.15, 144 h; method in brief: as §2
Hepatitis B virus [27] = test: Antiviral activity against Hepatitis B virus infected in human HepG2.2.15 cells assessed as inhibition of HBeAg secretion at 75 uM after 6 days by ELISA; assay type: functional; conditions: HepG2 2.2.15, 144 h; method in brief: as §2
Hepatitis B virus [28] = test: Antiviral activity against Hepatitis B virus infected in human HepG2.2.15 cells assessed as inhibition of HBeAg secretion at 37.5 uM after 6 days by ELISA; assay type: functional; conditions: HepG2 2.2.15, 144 h; method in brief: as §2
Hepatitis B virus [29] = test: Antiviral activity against Hepatitis B virus infected in human HepG2.2.15 cells assessed as inhibition of HBeAg secretion at 300 uM after 9 days by ELISA; assay type: functional; conditions: HepG2 2.2.15, 216 h; method in brief: as §2
Hepatitis B virus [30] = test: Antiviral activity against Hepatitis B virus infected in human HepG2.2.15 cells assessed as inhibition of HBeAg secretion at 150 uM after 9 days by ELISA; assay type: functional; conditions: HepG2 2.2.15, 216 h; method in brief: as §2
Hepatitis B virus [31] = test: Antiviral activity against Hepatitis B virus infected in human HepG2.2.15 cells assessed as inhibition of HBeAg secretion at 75 uM after 9 days by ELISA; assay type: functional; conditions: HepG2 2.2.15, 216 h; method in brief: as §2
Hepatitis B virus [32] = test: Antiviral activity against Hepatitis B virus infected in human HepG2.2.15 cells assessed as inhibition of HBeAg secretion at 37.5 uM after 9 days by ELISA; assay type: functional; conditions: HepG2 2.2.15, 216 h; method in brief: as §2
Hepatitis B virus [33] = test: Antiviral activity against Hepatitis B virus infected in human HepG2.2.15 cells assessed as inhibition of HBeAg secretion at 37.5 uM after 3 days by ELISA; assay type: functional; conditions: HepG2 2.2.15, 72 h; method in brief: as §2

| Compound | CC50 at 216 h [1] [µM] | IC50 (Hepatitis B virus [2]) [µM] | Ratio CC50/IC50 [3] | IC50 (Hepatitis B virus [4]) [µM] | Ratio CC50/IC50 [5] | inhibition at 300 µM (Hepatitis B virus [6]) [%] | inhibition at 150 µM (Hepatitis B virus [7]) [%] | inhibition at 75 µM (Hepatitis B virus [8]) [%] | inhibition at 37.5 µM (Hepatitis B virus [9]) [%] | inhibition at 300 µM (Hepatitis B virus [10]) [%] | inhibition at 150 µM (Hepatitis B virus [11]) [%] | inhibition at 75 µM (Hepatitis B virus [12]) [%] | inhibition at 37.5 µM (Hepatitis B virus [13]) [%] | inhibition at 300 µM (Hepatitis B virus [14]) [%] | inhibition at 150 µM (Hepatitis B virus [15]) [%] | inhibition at 75 µM (Hepatitis B virus [16]) [%] | inhibition at 37.5 µM (Hepatitis B virus [17]) [%] | viability at 300 µM (Hepatitis B virus [18]) [%] | viability at 150 µM (Hepatitis B virus [19]) [%] | viability at 75 µM (Hepatitis B virus [20]) [%] | further results |
| --- | --- | --- | --- | --- | --- | --- | --- | --- | --- | --- | --- | --- | --- | --- | --- | --- | --- | --- | --- | --- | --- |
| COc1cc(/C=C/C(=O)O/N=C/c2cccs2)cc(OC)c1OC | 857 | 197 | 4.36 | 209 | 4.1 | 44.7 | 35.6 | 26.3 | 17.1 | 56 | 44.4 | 30.6 | 21.9 | 57.7 | 46.4 | 30.9 | 24.8 | 79.9 | 92.6 | 93.4 | viability at 37.5 µM (Hepatitis B virus [21]): 100%; inhibition at 300 µM (Hepatitis B virus [22]): 15.3%; inhibition at 150 µM (Hepatitis B virus [23]): 11.3%; inhibition at 75 µM (Hepatitis B virus [24]): 8.64%; inhibition at 300 µM (Hepatitis B virus [25]): 33.1%; inhibition at 150 µM (Hepatitis B virus [26]): 28.2%; inhibition at 75 µM (Hepatitis B virus [27]): 20.9%; inhibition at 37.5 µM (Hepatitis B virus [28]): 17.1%; inhibition at 300 µM (Hepatitis B virus [29]): 55.1%; inhibition at 150 µM (Hepatitis B virus [30]): 46.3%; inhibition at 75 µM (Hepatitis B virus [31]): 31.6%; inhibition at 37.5 µM (Hepatitis B virus [32]): 20.6% |
| COc1cc(/C=C/C(=O)O/N=C/c2cccs2)cc2c1OCO2 | 677 | 74.4 | 9.1 | 105 | 6.47 | 59.3 | 46.6 | 35.5 | 19.1 | 67.3 | 50.7 | 37.4 | 23.3 | 77.9 | 68.2 | 56.1 | 29.7 | 95.6 | 97.5 | 107 | viability at 37.5 µM (Hepatitis B virus [21]): 119%; inhibition at 300 µM (Hepatitis B virus [22]): 41.9%; inhibition at 150 µM (Hepatitis B virus [23]): 33.8%; inhibition at 75 µM (Hepatitis B virus [24]): 25.6%; inhibition at 37.5 µM (Hepatitis B virus [33]): 12.7%; inhibition at 300 µM (Hepatitis B virus [25]): 51.1%; inhibition at 150 µM (Hepatitis B virus [26]): 40%; inhibition at 75 µM (Hepatitis B virus [27]): 33.8%; inhibition at 37.5 µM (Hepatitis B virus [28]): 16.1%; inhibition at 300 µM (Hepatitis B virus [29]): 65.8%; inhibition at 150 µM (Hepatitis B virus [30]): 57.9%; inhibition at 75 µM (Hepatitis B virus [31]): 48.9%; inhibition at 37.5 µM (Hepatitis B virus [32]): 29.2% |
| O/N=C/c1ccccn1 | 402 | 387 | 1.04 | 469 | 0.86 |  |  |  |  |  |  |  |  |  |  |  |  |  |  |  |  |
| O/N=C/c1cccs1 [2-THIOPHENECARBOXALDEHYDE OXIME] | 562 | 354 | 1.59 | 431 | 1.3 |  |  |  |  |  |  |  |  |  |  |  |  |  |  |  |  |
